Laboratory results as given in article PMC3163034 (Digestive diseases and sciences, 2011).
Structures can show the parent of a compound that is named as a salt.

Assays:
[1] = Colonic mucosa and mesenteric blood flow by laser Doppler perfusion imaging; type: in vivo, mice; conditions: 7 days of DSS, transanal treatment, n = 6; for Colonic blood flow at the mucosal level: naive 1.91 ± 0.26, mean ± SD; for Mesenteric blood flow: naive 2.82 ± 0.23, mean ± SD
Summary of the method: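 After 7 days of DSS in drinking water, with daily transanal test compound (10 or 100 mg/kg/day) or water, and naive controls, mice (n = 6/group) were anesthetized just before harvest. Median laparotomy exposed the mesentery. A […] LDPI beam 12 cm above scanned the mesentery and 2 cm of distal colonic mucosa. Perfusion was normalized to total pixel area (mean ± SD).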

[2] = Ussing-chamber permeability across excised mouse intestinal segments; type: in vitro ADME, mice; conditions: for Peff, Colon (mean ± SD) / Peff, Small intestine (mean ± SD): 1 mg/ml mucosal side, pH 7.4, 37°C
Summary of the method: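 Freshly isolated jejunum and left-sided colon from naive and 7-day DSS-treated mice, mounted with 0.3 cm2 exposed area. Both sides held 5 ml Krebs buffer, pH 7.4, 37°C, gassed with 95% O2/5% CO2. Test compound added mucosally (final 1 mg/ml). Serosal samples taken every 20 min from 0 to 120 min, in triplicate, and measured by LC-MS/MS. Peff = (dC/dt)·V/(A·Co).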

[3] = rats; cited from earlier work
[4] = Plasma levels of orally administered AT1a antagonists in DSS-treated mice; type: in vivo; conditions: 10 mg/kg; for Cmax at 2 h: mouse, plasma, po
Summary of the method: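 Mice given DSS for 7 days received test compound orally at 10 mg/kg and were killed 2 h later. Plasma was collected by cardiac puncture, diluted tenfold in mobile phase, and quantified by LC-MS/MS on a C18 column (150 × 2.0 mm, 0.2 ml/min). Data are mean ± SD, n = 5.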

[5] = Blood pressure and heart rate by tail-cuff in DSS mice; type: in vivo; conditions: transanal treatment, compared to naive group
Summary of the method: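 Mice received DSS in drinking water for 7 days plus daily transanal test compound (100 or 10 mg/kg/day) suspended in ddH2O, 0.25 ml total, via blunt needle. Naive controls received transanal water only. Heart rate and blood pressure were taken by automated noninvasive tail-cuff on DSS day 6, 1 h before (Pre) and 2 h after (Post) transanal dosing. Data are mean ± SD.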

[6] = Normal rat jejunum, Ussing chamber; cited from earlier work
[7] = 2 h after oral administration, DSS mice

Colonic blood flow at the mucosal level [1] | Mesenteric blood flow [1] | Peff, Colon (mean ± SD) ([2]; DSS-treated mice (7 days)) [×10⁻⁶ cm/s] | Peff, Small intestine (mean ± SD) ([2]; DSS-treated mice (7 days)) [×10⁻⁶ cm/s] | Peff, Colon (mean ± SD) ([2]; Normal (naive) mice) [×10⁻⁶ cm/s] | Peff, Small intestine (mean ± SD) ([2]; Normal (naive) mice) [×10⁻⁶ cm/s] | permeability coefficient compared to other AT1aR-antagonists ([2]; Ussing chamber, both naive- and DSS-treated specimens) | plasma level compared to candesartan [4, 7] | plasma level compared to losartan [4, 7] | Cmax at 2 h [4] [ng/mL] | Compound | oral 50% effective dose (ED50, blood pressure lowering) [3] [mg/kg] | Heart rate [5] | Peff, Small intestine [6] [×10⁻⁶ cm/s]
failed to change | failed to change | 2.66 ± 0.96 | 1.52 ± 1.31 | 1.58 ± 1.24 | 1.37 ± 0.15 | threefold to sixfold lower | over tenfold lower | threefold lower | 37.8 ± 26.4 | CCCCc1ncc(CO)n1Cc1ccc(-c2ccccc2-c2nn[nH]n2)cc1 [DCL, 2-butyl-1-[[2′-(2H-tetrazol-5-yl)[1,1′-biphenyl]-4-yl]methyl]-1H-imidazole-5-methanol] | > 100 | not significantly different | –
0.92 ± 0.20 | 1.56 ± 0.33 | 5.94 ± 4.41 | 3.85 ± 2.03 | 4.13 ± 3.04 | 7.85 ± 5.91 | – | – | – | 569 ± 188 | CCOc1nc2cccc(C(=O)O)c2n1Cc1ccc(-c2ccccc2-c2nnn[nH]2)cc1 [candesartan, 2-ethoxy-1-[[2′-(2H-tetrazol-5-yl)[1,1′-biphenyl]-4-yl]methyl]-1H-benzimidazole-7-carboxylic acid] | – | did decline significantly | –
– | – | – | – | – | – | – | – | – | – | C[C@H](N[C@@H](CCc1ccccc1)C(=O)O)C(=O)N1CCC[C@H]1C(=O)O [Enalaprilat] | – | – | 6e+12
0.88 ± 0.32 | 1.97 ± 0.58 | 5.77 ± 3.37 | 5.24 ± 1.4 | 6.4 ± 5.6 | 4.21 ± 1.67 | – | – | – | 117 ± 87 | CCCCc1nc(Cl)c(CO)n1Cc1ccc(-c2ccccc2-c2nn[nH]n2)cc1 [losartan, 2-butyl-4-chloro-1-[[2′-(2H-tetrazol-5-yl)[1,1′-biphenyl]-4-yl]methyl]-1H-imidazole-5-methanol, mono-potassium salt] | 0.59 | not significantly different | –
